Assays:
Type in all cases: functional
Enterococcus faecium [1] = test: Antibacterial activity against Enterococcus faecium isolate 5749
Enterococcus faecalis [2] = test: Antibacterial activity against Enterococcus faecalis isolate 5745
Enterococcus faecium [3] = test: Antibacterial activity against Enterococcus faecium isolate 5751
Enterococcus faecalis [4] = test: Antibacterial activity against Enterococcus faecalis isolate 5744
Enterococcus faecium [5] = test: Antibacterial activity against Enterococcus faecium isolate 5750
Enterococcus faecalis [6] = test: Antibacterial activity against Enterococcus faecalis isolate 5746
Enterococcus faecium [7] = test: Antibacterial activity against Enterococcus faecium isolate 5752
In short: (§1)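 MICs by broth microdilution in cation-adjusted Mueller-Hinton broth, following CLSI guidelines. Test isolates were clinical VRE (E. faecium), MRSA and VRSA recovered from patient sites or from nephrostomy tube biofilm. Biofilm isolates were obtained by PBS lumen washes of tube segments, dilution in Butterfield buffer and plating on selective and blood agars at 35°C for 24 to 48 h.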

Enterococcus faecium [8] = test: Antibacterial activity against Enterococcus faecium isolate 5753
Enterococcus faecalis [9] = test: Antibacterial activity against Enterococcus faecalis isolate 5742
Enterococcus faecalis [10] = test: Antibacterial activity against Enterococcus faecalis isolate 5743
Enterococcus faecium [11] = test: Antibacterial activity against Enterococcus faecium isolate 2547; in short: as §1
Staphylococcus aureus [12] = test: Antibacterial activity against vancomycin-resistant Staphylococcus aureus isolate 2514; in short: as §1
Staphylococcus aureus [13] = test: Antibacterial activity against methicillin-resistant Staphylococcus aureus isolate 5736; in short: as §1
Staphylococcus aureus [14] = test: Antibacterial activity against methicillin-resistant Staphylococcus aureus isolate 2530; in short: as §1
Staphylococcus aureus [15] = test: Antibacterial activity against methicillin-resistant Staphylococcus aureus isolate 5739; in short: as §1
Staphylococcus aureus [16] = test: Antibacterial activity against methicillin-resistant Staphylococcus aureus isolate 5737; in short: as §1
Staphylococcus aureus [17] = test: Antibacterial activity against vancomycin-resistant Staphylococcus aureus isolate 5734; in short: as §1
Staphylococcus aureus [18] = test: Antibacterial activity against vancomycin-resistant Staphylococcus aureus isolate 595; in short: as §1
Staphylococcus aureus [19] = test: Antibacterial activity against methicillin-resistant Staphylococcus aureus isolate 5735; in short: as §1
Staphylococcus aureus [20] = test: Antibacterial activity against methicillin-resistant Staphylococcus aureus isolate 5733; in short: as §1
Staphylococcus aureus [21] = test: Antibacterial activity against methicillin-resistant Staphylococcus aureus isolate 2513; in short: as §1

Measured: MIC

CO[C@H]1/C=C/O[C@@]2(C)Oc3c(C)c(O)c4c(O)c(c(/C=N/N5CCN(C)CC5)c(O)c4c3C2=O)NC(=O)/C(C)=C\C=C\[C@H](C)[C@H](O)[C@@H](C)[C@@H](O)[C@@H](C)[C@H](OC(C)=O)[C@@H]1C [RIFAMPIN]
> 4 µg/mL: Enterococcus faecium [1] | Enterococcus faecium [3] | Enterococcus faecium [7] | Enterococcus faecium [8] | Enterococcus faecium [11]
0.5 µg/mL: Enterococcus faecalis [4]
1 µg/mL: Enterococcus faecalis [2] | Enterococcus faecalis [9] | Enterococcus faecalis [10]
2 µg/mL: Enterococcus faecalis [6]
4 µg/mL: Enterococcus faecium [5]

CN(C)[C@@H]1C(O)=C(C(N)=O)C(=O)[C@@]2(O)C(O)=C3C(=O)c4c(O)cccc4[C@@](C)(O)[C@H]3C[C@@H]12 [TETRACYCLINE]
≤ 0.5 µg/mL: Staphylococcus aureus [14] | Staphylococcus aureus [15] | Staphylococcus aureus [16] | Enterococcus faecalis [6] | Staphylococcus aureus [21]
> 16 µg/mL: Staphylococcus aureus [12] | Enterococcus faecium [1] | Enterococcus faecalis [2] | Enterococcus faecium [3] | Staphylococcus aureus [18] | Enterococcus faecalis [4] | Enterococcus faecium [5] | Enterococcus faecium [7] | Enterococcus faecium [8] | Enterococcus faecalis [9] | Enterococcus faecalis [10] | Enterococcus faecium [11]
16 µg/mL: Staphylococcus aureus [17]
8 µg/mL: Staphylococcus aureus [13] | Staphylococcus aureus [19] | Staphylococcus aureus [20]

CCC[C@@H]1C[C@@H](C(=O)N[C@@H]([C@H]2O[C@H](SC)[C@H](O)[C@@H](O)[C@H]2O)[C@H](C)Cl)N(C)C1 [CLINDAMYCIN]
≤ 0.12 µg/mL: Staphylococcus aureus [14] | Staphylococcus aureus [15] | Staphylococcus aureus [16]
> 8 µg/mL: Staphylococcus aureus [12] | Staphylococcus aureus [13] | Staphylococcus aureus [17] | Staphylococcus aureus [18] | Staphylococcus aureus [19] | Staphylococcus aureus [20] | Staphylococcus aureus [21]

Cc1onc(-c2ccccc2)c1C(=O)N[C@@H]1C(=O)N2[C@@H]1SC(C)(C)[C@@H]2C(=O)O [OXACILLIN]
> 16 µg/mL: Staphylococcus aureus [12] | Staphylococcus aureus [13] | Staphylococcus aureus [14] | Staphylococcus aureus [15] | Staphylococcus aureus [16] | Staphylococcus aureus [17] | Staphylococcus aureus [18] | Staphylococcus aureus [19] | Staphylococcus aureus [20] | Staphylococcus aureus [21]

O=C(N[C@H](CO)[C@H](O)c1ccc([N+](=O)[O-])cc1)C(Cl)Cl [CHLORAMPHENICOL]
4 µg/mL: Enterococcus faecium [1] | Enterococcus faecium [8]
16 µg/mL: Enterococcus faecalis [4] | Enterococcus faecalis [6]
≤ 2 µg/mL: Enterococcus faecium [3]
8 µg/mL: Enterococcus faecalis [2] | Enterococcus faecium [5] | Enterococcus faecium [7] | Enterococcus faecalis [9] | Enterococcus faecalis [10] | Enterococcus faecium [11]

CN[C@H](CC(C)C)C(=O)N[C@H]1C(=O)N[C@@H](CC(N)=O)C(=O)N[C@H]2C(=O)N[C@H]3C(=O)N[C@H](C(=O)N[C@H](C(=O)O)c4cc(O)cc(O)c4-c4cc3ccc4O)[C@H](O)c3ccc(c(Cl)c3)Oc3cc2cc(c3O[C@@H]2O[C@H](CO)[C@@H](O)[C@H](O)[C@H]2O[C@H]2C[C@](C)(N)[C@H](O)[C@H](C)O2)Oc2ccc(cc2Cl)[C@H]1O [VANCOMYCIN]
32 µg/mL: Staphylococcus aureus [12]
64 µg/mL: Staphylococcus aureus [18]
2 µg/mL: Enterococcus faecalis [2] | Enterococcus faecalis [4] | Enterococcus faecalis [6] | Enterococcus faecalis [9] | Enterococcus faecalis [10]
256 µg/mL: Enterococcus faecium [3] | Enterococcus faecium [5] | Enterococcus faecium [8]

GENTAMICIN
16 µg/mL: Staphylococcus aureus [19]
64 µg/mL: Staphylococcus aureus [12]
32 µg/mL: Staphylococcus aureus [18]
> 64 µg/mL: Staphylococcus aureus [13] | Staphylococcus aureus [15] | Staphylococcus aureus [16] | Staphylococcus aureus [17] | Staphylococcus aureus [20]
< 4 µg/mL: Staphylococcus aureus [14] | Staphylococcus aureus [21]

C[C@H]1COc2c(N3CCN(C)CC3)c(F)cc3c(=O)c(C(=O)O)cn1c23.C[C@H]1COc2c(N3CCN(C)CC3)c(F)cc3c(=O)c(C(=O)O)cn1c23.O [LEVOFLOXACIN]
16 µg/mL: Staphylococcus aureus [12] | Staphylococcus aureus [13] | Staphylococcus aureus [14] | Staphylococcus aureus [15] | Staphylococcus aureus [16] | Staphylococcus aureus [17] | Staphylococcus aureus [18] | Staphylococcus aureus [19] | Staphylococcus aureus [20] | Staphylococcus aureus [21]

CC1(C)S[C@@H]2[C@H](NC(=O)Cc3ccccc3)C(=O)N2[C@H]1C(=O)O [PENICILLIN G]
2 µg/mL: Enterococcus faecalis [2] | Enterococcus faecalis [4] | Enterococcus faecalis [6] | Enterococcus faecalis [9] | Enterococcus faecalis [10]
256 µg/mL: Enterococcus faecium [3] | Enterococcus faecium [5] | Enterococcus faecium [8]
128 µg/mL: Enterococcus faecium [1] | Enterococcus faecium [7] | Enterococcus faecium [11]

CN(C)c1ccc(O)c2c1C[C@H]1C[C@H]3[C@H](N(C)C)C(O)=C(C(N)=O)C(=O)[C@@]3(O)C(O)=C1C2=O [MINOCYCLINE]
0.12 µg/mL: Enterococcus faecalis [6]
16 µg/mL: Enterococcus faecium [1] | Enterococcus faecium [3] | Enterococcus faecalis [4] | Enterococcus faecium [8]
32 µg/mL: Enterococcus faecium [5] | Enterococcus faecium [7] | Enterococcus faecium [11]
8 µg/mL: Enterococcus faecalis [2] | Enterococcus faecalis [9] | Enterococcus faecalis [10]

C[C@H]1c2cccc(O)c2C(=O)C2=C(O)[C@]3(O)C(=O)C(C(N)=O)=C(O)[C@@H](N(C)C)[C@@H]3[C@@H](O)[C@@H]21.O [DOXYCYCLINE]
8 µg/mL: Enterococcus faecium [1] | Staphylococcus aureus [17] | Enterococcus faecalis [4] | Enterococcus faecium [8]
≤ 0.25 µg/mL: Staphylococcus aureus [14] | Staphylococcus aureus [15] | Enterococcus faecalis [6] | Staphylococcus aureus [21]
0.5 µg/mL: Staphylococcus aureus [16]
4 µg/mL: Staphylococcus aureus [12] | Staphylococcus aureus [13] | Enterococcus faecalis [2] | Staphylococcus aureus [18] | Staphylococcus aureus [19] | Staphylococcus aureus [20] | Enterococcus faecalis [9] | Enterococcus faecalis [10]
16 µg/mL: Enterococcus faecium [3] | Enterococcus faecium [5] | Enterococcus faecium [7] | Enterococcus faecium [11]

CC[C@H]1OC(=O)[C@H](C)[C@@H](O[C@H]2C[C@@](C)(OC)[C@@H](O)[C@H](C)O2)[C@H](C)[C@@H](O[C@@H]2O[C@H](C)C[C@H](N(C)C)[C@H]2O)[C@](C)(O)C[C@@H](C)C(=O)[C@H](C)[C@@H](O)[C@]1(C)O [ERYTHROMYCIN]
> 8 µg/mL: Staphylococcus aureus [12] | Enterococcus faecium [1] | Staphylococcus aureus [13] | Enterococcus faecalis [2] | Staphylococcus aureus [14] | Staphylococcus aureus [15] | Enterococcus faecium [3] | Staphylococcus aureus [16] | Staphylococcus aureus [17] | Staphylococcus aureus [18] | Enterococcus faecalis [4] | Enterococcus faecium [5] | Staphylococcus aureus [19] | Staphylococcus aureus [20] | Enterococcus faecalis [6] | Staphylococcus aureus [21] | Enterococcus faecium [7] | Enterococcus faecium [8] | Enterococcus faecalis [9] | Enterococcus faecalis [10] | Enterococcus faecium [11]
